Experimental data reported in ChEMBL document CHEMBL3856239, “Synthesis and Antiobesity Properties of 6-(4-Chlorophenyl)-3-(4-((3,3-difluoro-1-hydroxycyclobutyl)methoxy)-3-methoxyphenyl)thieno[3,2-d]pyrimidin-4(3H)-one (BMS-814580): A Highly Efficacious Melanin Concentrating Hormone Receptor 1 (MCHR1) Inhibitor” (J Med Chem, 2016).

Legend:
Rattus norvegicus [1] = assay: Antiobesity activity in DIO Sprague-Dawley rat model assessed as reduction in body weight at 10 mg/kg, po qd for 28 days relative to vehicle control; assay type: functional; design: scale not given: the % may be the effect or the level left
Rattus norvegicus [2] = assay: Antiobesity activity in DIO Sprague-Dawley rat model assessed as reduction in caloric intake at 10 mg/kg, po qd for 28 days relative to vehicle control; assay type: functional; design: scale not given: the % may be the effect or the level left
[3] = Plasma concentration in Sprague-Dawley rat assessed as parent compound level at 10 mg/kg, po measured after 8 hrs; assay type: ADME, organism-based
Outline: (§1)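 SD rats given 10 mg/kg orally as parent or glycine prodrug (prodrug dose adjusted to parent), in 0.5% Methocel/0.1% Tween 80/99.4% water. Plasma and brain levels of parent measured 8 h post dose, n = 2; 0–8 h plasma AUC also determined.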

[4] = AUC in Sprague-Dawley rat assessed as parent compound level at 10 mg/kg, po measured after 8 hrs; assay type: ADME, organism-based; design: dose 10 mg/kg, time < 8 hr, route oral; conditions: in vivo
[5] = Solubility of the compound in phosphate buffer at pH 6.4; assay type: physicochemical
Outline: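 Solubility of parent compounds and prodrugs measured in 50 mM phosphate buffer, pH 6.4.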

[6] = Drug uptake in Sprague-Dawley rat brain assessed as parent compound level at 10 mg/kg, po measured after 8 hrs; assay type: ADME, organism-based; conditions: read-out: Drug uptake
Outline: (§2)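 Sprague-Dawley rats dosed orally once at 10 mg/kg as parent or glycinate prodrug (prodrug dose adjusted to parent), vehicle 0.5% Methocel/0.1% Tween 80/99.4% water; parent compound measured in brain 8 h post dose, n = 2.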

hERG (KCNH2) = hERG (KCNH2) (Homo sapiens, UniProt Q12809); assay: Inhibition of human ERG at 1 uM by patch clamp assay
[7] = Displacement of [Phe13,125I]Tyr19]-MCH from human MCHR1 E4Q/A5T double mutant expressed in HEK293 cells by TopCount scintillation counting method; assay type: cell-based
[8] = Ratio of drug level in brain to plasma in Sprague-Dawley rat at 10 mg/kg, po measured after 8 hrs; assay type: ADME, organism-based; conditions: brain and plasma, read-out: BPR; outline: as §1
[9] = Plasma concentration in Sprague-Dawley rat assessed as 6-(4-chlorophenyl)-3-(4-((3,3-difluoro-1-hydroxycyclobutyl)methoxy)-3-methoxyphenyl)thieno[3,2-d]pyrimidin-4(3H)-one level measured on day 4 post 20 hrs of last dosage
Outline: (§3)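 SD rats dosed orally once daily for 4 days at 3, 10 and 30 mg/kg, as glycine prodrug in 0.5% Methocel/0.1% Tween 80 vehicle. Parent plasma and brain levels taken on day 4 at 20 h; n = 8. Biliary lesions examined.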

Rattus norvegicus [10] = assay: Antiobesity activity in DIO Sprague-Dawley rat assessed as body weight loss at 10 mg/kg, po qd for 4 days; assay type: functional
Outline: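 Sprague-Dawley rats dosed orally once daily for 4 days at 3, 10 and 30 mg/kg (vehicle 0.5% Methocel/0.1% Tween 80/99.4% water), n = 8; body weight change from baseline versus vehicle-treated animals, value given for 10 mg/kg.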

[11] = Drug level in Sprague-Dawley rat brain assessed as 6-(4-chlorophenyl)-3-(4-((3,3-difluoro-1-hydroxycyclobutyl)methoxy)-3-methoxyphenyl)thieno[3,2-d]pyrimidin-4(3H)-one level measured on day 4 post 20 hrs of last dosage; assay type: ADME, tissue-based; conditions: in vivo, read-out: Ct
Outline: (§4)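 Sub-chronic study in Sprague-Dawley rats: oral glycinate prodrug at 3, 10 and 30 mg/kg once daily for 4 days, vehicle 0.5% Methocel/0.1% Tween 80/99.4% water; parent compound measured in brain on day 4 at 20 h.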

[12] = Metabolic stability in human liver microsomes assessed as compound remaining at 3 uM measured after 10 min; assay type: ADME; conditions: read-out: Stability
Outline: (§5)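 Test compound at 3.0 µM incubated with liver microsomes for 10 minutes; read-out is percent of parent remaining.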

[13] = AUC in Sprague-Dawley rat at 10 mg/kg, po measured after 8 hrs; assay type: ADME, organism-based; design: time < 8 hr, dose 10 mg/kg, route oral; conditions: in vivo
[14] = Protein binding in Sprague-Dawley rat plasma at 10 mg/kg, po qd for 4 days; assay type: ADME, organism-based; conditions: read-out: PPB
[15] = Lipophilicity, log P of the compound at pH 7 by HPLC analysis; assay type: physicochemical; conditions: buffer
Outline: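 LogP determined by HPLC at pH 7.0.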

[16] = Metabolic stability in rat liver microsomes assessed as compound remaining at 3 uM measured after 10 min; assay type: ADME; conditions: read-out: Stability; outline: as §5
[17] = Plasma concentration in Sprague-Dawley rat at 10 mg/kg, po measured after 8 hrs; assay type: ADME, organism-based; outline: as §1
[18] = Metabolic stability in mouse liver microsomes assessed as compound remaining at 3 uM measured after 10 min; assay type: ADME; conditions: read-out: Stability; outline: as §5
[19] = Drug uptake in Sprague-Dawley rat brain at 10 mg/kg, po measured after 8 hrs; assay type: ADME, organism-based; conditions: read-out: Drug uptake; outline: as §2
[20] = Protein binding in rat plasma assessed as unbound fraction; assay type: ADME, cell-free
Outline: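 Plasma protein binding reported as % free drug in rat, DIO rat, dog, cynomolgus monkey, rabbit and human plasma.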

Rattus norvegicus [21] = assay: Toxicity in Sprague-Dawley rat assessed as incidence of biliary lesions at 30 mg/kg, po for 4 days; assay type: organism-based; conditions: in vivo, 96 h; outline: as §3
[22] = Drug level in Sprague-Dawley rat brain assessed as 6-(4-chlorophenyl)-3-(4-((3-hydroxyoxetan-3-yl)methoxy)-3-methoxyphenyl)thieno[3,2-d]pyrimidin-4(3H)-one level measured on day 4 post 20 hrs of last dosage; assay type: ADME, tissue-based; conditions: in vivo, read-out: Ct; outline: as §4
[23] = Plasma concentration in Sprague-Dawley rat assessed as 6-(4-chlorophenyl)-3-(4-((3-hydroxyoxetan-3-yl)methoxy)-3-methoxyphenyl)thieno[3,2-d]pyrimidin-4(3H)-one level measured on day 4 post 20 hrs of last dosage; outline: as §3

Chain of hERG (KCNH2) (Q12809 whole entry): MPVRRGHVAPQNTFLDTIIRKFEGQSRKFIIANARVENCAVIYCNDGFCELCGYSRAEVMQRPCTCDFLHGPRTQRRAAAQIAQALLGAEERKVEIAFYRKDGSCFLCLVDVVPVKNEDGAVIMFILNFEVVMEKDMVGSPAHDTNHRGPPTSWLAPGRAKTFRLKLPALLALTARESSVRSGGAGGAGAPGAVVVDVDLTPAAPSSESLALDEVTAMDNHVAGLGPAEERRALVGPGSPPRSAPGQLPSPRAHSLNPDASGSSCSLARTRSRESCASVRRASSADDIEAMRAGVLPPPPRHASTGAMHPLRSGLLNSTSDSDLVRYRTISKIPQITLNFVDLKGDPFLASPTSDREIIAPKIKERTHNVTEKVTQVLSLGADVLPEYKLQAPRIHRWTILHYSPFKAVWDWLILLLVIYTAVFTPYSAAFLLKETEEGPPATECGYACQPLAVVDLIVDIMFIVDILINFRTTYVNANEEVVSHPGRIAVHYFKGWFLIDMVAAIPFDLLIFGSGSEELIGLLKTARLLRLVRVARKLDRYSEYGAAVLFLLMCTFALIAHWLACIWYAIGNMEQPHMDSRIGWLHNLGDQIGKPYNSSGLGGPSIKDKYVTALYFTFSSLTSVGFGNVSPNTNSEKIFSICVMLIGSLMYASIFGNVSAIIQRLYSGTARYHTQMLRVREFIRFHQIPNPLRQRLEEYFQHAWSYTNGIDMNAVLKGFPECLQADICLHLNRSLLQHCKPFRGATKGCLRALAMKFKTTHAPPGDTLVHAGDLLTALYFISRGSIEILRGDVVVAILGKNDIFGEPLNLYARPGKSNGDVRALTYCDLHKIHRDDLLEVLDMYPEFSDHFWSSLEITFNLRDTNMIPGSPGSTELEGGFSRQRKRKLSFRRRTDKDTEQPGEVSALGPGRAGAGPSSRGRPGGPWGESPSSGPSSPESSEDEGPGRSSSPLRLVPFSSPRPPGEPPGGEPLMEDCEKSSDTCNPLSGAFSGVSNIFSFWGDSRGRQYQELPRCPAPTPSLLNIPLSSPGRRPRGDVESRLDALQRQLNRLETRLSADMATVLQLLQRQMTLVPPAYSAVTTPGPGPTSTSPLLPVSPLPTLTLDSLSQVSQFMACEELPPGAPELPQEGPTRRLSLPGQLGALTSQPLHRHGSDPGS

SMILES | concentration at 8 h [3] | solubility [5] | concentration at 8 h [6] | Ki [7] | remaining at 10 min, 3 µM [12] | fraction unbound at 96 h [14] | logP [15] | remaining at 10 min, 3 µM [16] | further results
Cc1c(C(=O)NN2CCCCC2)nn(-c2ccc(Cl)cc2Cl)c1-c1ccc(Cl)cc1 [RIMONABANT] | – | – | – | – | – | – | – | – | Activity (Rattus norvegicus [1]): 8.5%; Activity (Rattus norvegicus [2]): 27%
COc1cc(-n2cnc3cc(-c4ccc(Cl)cc4)sc3c2=O)ccc1OCC1(OC(=O)CN)CCC1 | 15 nM | < 1 µg/mL | < 3 nM | – | – | – | – | – | AUC [4]: 1.3 µM·h
COc1cc(-n2cnc3cc(-c4ccc(Cl)cc4)sc3c2=O)ccc1OC[C@@H](C)O | – | – | – | 9.5 nM | – | – | – | – | inhibition at 1 µM (hERG (KCNH2)): 43.8%
COc1cc(-n2cnc3cc(-c4ccc(Cl)cc4)sc3c2=O)ccc1OCC1(OC(=O)CN)CC(F)(F)C1 | 4500 nM | < 1 µg/mL | 11300 nM | – | – | – | – | – | Kp at 8 h [8]: 2.5; AUC [4]: 38.1 µM·h; concentration [9]: 12800 nM; Activity (Rattus norvegicus [10]): 6.4%; concentration [11]: 7960 nM
COc1cc(-n2cnc3cc(-c4ccc(Cl)cc4)sc3c2=O)ccc1OCC(C)(C)OP(=O)(O)O | – | < 1 µg/mL | – | – | – | – | – | – | –
COc1cc(-n2cnc3cc(-c4ccc(Cl)cc4)sc3c2=O)ccc1OCC1(O)CCOCC1 | – | < 1 µg/mL | – | 11.2 nM | 87% | < 0.02 | 4.2 | 27% | AUC at 8 h [13]: 0.4 µM·h; concentration at 8 h [17]: 29 nM; remaining at 10 min, 3 µM [18]: 98%; concentration at 8 h [19]: < 3 nM
COc1cc(-n2cnc3cc(-c4ccc(Cl)cc4)sc3c2=O)ccc1OCC1(OC(=O)CN)CC1 | 113 nM | – | < 3 nM | – | – | – | – | – | AUC [4]: 5.9 µM·h
COc1cc(-n2cnc3cc(-c4ccc(Cl)cc4)sc3c2=O)ccc1OCC1(O)CCCC1 | – | < 1 µg/mL | – | 11.9 nM | 73% | < 0.02 | 4.7 | 14% | –
COc1cc(-n2cnc3cc(-c4ccc(Cl)cc4)sc3c2=O)ccc1OCC(C)(C)O | 3530 nM | < 1 µg/mL | 7800 nM | – | 100% | – | 4.5 | 98% | Fu [20]: 0.8%; remaining at 10 min, 3 µM [18]: 90%
COc1cc(-n2cnc3cc(-c4ccc(Cl)cc4)sc3c2=O)ccc1OCC1(O)CCC1 | – | < 1 µg/mL | – | 9.8 nM | – | < 0.02 | 4.7 | 24% | AUC at 8 h [13]: 0.2 µM·h; concentration at 8 h [17]: 6 nM; concentration at 8 h [19]: < 3 nM
COc1cc(-n2cnc3cc(-c4ccc(Cl)cc4)sc3c2=O)ccc1OCCN1CCCC1 | – | – | – | 2.9 to 3.8 nM | – | – | – | – | –
COc1cc(-n2cnc3cc(-c4ccc(Cl)cc4)sc3c2=O)ccc1OCC1(O)COC1 | – | < 1 µg/mL | – | 8.7 nM | 100% | < 0.02 | 3.8 | 47% | remaining at 10 min, 3 µM [18]: 100%; Activity (Rattus norvegicus [21]): 40%
COc1cc(-n2cnc3cc(-c4ccc(Cl)cc4)sc3c2=O)ccc1OCC1(OC(=O)CN)COC1 | 1160 nM | – | 1130 nM | – | – | – | – | – | concentration [22]: < 3 nM; AUC [4]: 34.9 µM·h; concentration [23]: 37 nM; Activity (Rattus norvegicus [10]): 0%
COc1cc(-n2cnc3cc(-c4ccc(Cl)cc4)sc3c2=O)ccc1OCC1(O)CC1 | – | < 1 µg/mL | – | 17.5 nM | 94% | < 0.02 | 4.1 | 61% | remaining at 10 min, 3 µM [18]: 99%
